# Tn7 DDE FP: inhibitors of Tn7 peptide binding to human fibrin DD(E); actives 0.13% (n = 370,000); FP displacement of FITC-Tn7 peptide from fibrin DD(E); 0% = median of compound wells per plate; P02675; AID 720508; inhibition, % at 8.3 µM;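 active means inhibition above the mean of compounds falling within the control limits plus 3 SD of them, cut at about 14% in these data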;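 further: 0% = plate median of compound wells and 100% = 10 µM Aha-Tn7 peptide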
# Target sequence (P02675 whole entry, looked up): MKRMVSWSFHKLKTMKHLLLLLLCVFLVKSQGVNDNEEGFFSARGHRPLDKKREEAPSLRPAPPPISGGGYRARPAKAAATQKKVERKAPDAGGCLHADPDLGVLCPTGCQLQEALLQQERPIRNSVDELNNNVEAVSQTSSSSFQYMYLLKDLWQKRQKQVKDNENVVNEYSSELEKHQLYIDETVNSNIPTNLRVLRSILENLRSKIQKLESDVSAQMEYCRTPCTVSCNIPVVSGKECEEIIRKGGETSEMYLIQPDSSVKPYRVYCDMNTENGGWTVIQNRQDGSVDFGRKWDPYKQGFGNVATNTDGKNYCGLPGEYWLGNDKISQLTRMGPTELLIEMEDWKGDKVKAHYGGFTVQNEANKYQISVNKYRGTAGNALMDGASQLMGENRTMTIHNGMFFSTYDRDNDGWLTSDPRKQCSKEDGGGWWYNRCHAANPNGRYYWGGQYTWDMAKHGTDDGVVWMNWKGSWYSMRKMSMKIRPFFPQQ
#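 Test system – human fibrin DD(E) · Times – 10 min preincubation, 3 h with tracer, room temperature · Detection – fluorescence polarization of the labelled Tn7 tracer · Measure – percent inhibition normalized to high-control wells · Benchmarks – high control wells with 10 µM unlabelled Aha-Tn7 peptide (full inhibition) · Repeats – singlicate testing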
# mABHD4 FP: ABHD4 (mouse) inhibition, primary FP screen; Q8VD66; purified mABHD4, FP-Rh probe fluorescence polarization; inhibition, % at 8.92 µM; actives 0.54% (n = 370,000);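 active means inhibition exceeding the mean over every tested compound plus 3 SD, cut at about 30% in these data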;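 further: 0% = plate median of compound wells and 100% = S159A mutant with DMSO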
#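 System: mouse ABHD4 enzyme, wild type / Medium: HEPES pH 7.0, NaCl, Pluronic buffer / Reagent: FP-Rh activity-based fluorescent probe / Control set: S159A mutant high control, sample median low control / Detection: fluorescence polarization with parallel and perpendicular emission, 525/598 nm / Schedule: 45 min + 60 min at 25 °C / Compound dosing: 8.92 µM, single dose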
# Tn6 DDE FP: disrupts Tn6 cyclic peptide binding to fibrin D-Dimer-E complex; inhibition, % at 8.3 µM; Fibrin DD(E) TRITC-Tn6 fluorescence polarization displacement; AID 720509; actives 0.21% (n = 370,000);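 active means inhibition above a per-campaign cutoff: mean of compounds within control limits plus 3 SD, cut at about 15% in these data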;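 further: 0% = median of all compound wells on the plate and 100% = blocking peptide control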
# SIAE inh: inhibitors of human sialic acid acetylesterase SIAE | Q9HAT2 | SIAE FP-Rh probe binding, fluorescence polarization | inhibition, % at 9.66 µM | actives 0.69% (n = 370,000);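 active means inhibition above a cutoff: mean of compounds within the control limits plus 3 SD of those, cut at about 17% in these data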;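 further: 0% = plate median of compound wells and 100% = probe without SIAE protein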
# TCR CD3 inh: inhibitors of human TCR-CD3 interaction; TAMRA-labeled TCR probe fluorescence, biochemical; inhibition, % at 9.4 µM; actives 0.37% (n = 360,000); AID 651800; in the data active means inhibition above about 19%;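 further: recombinant mutant TCR 2C K166C tagged with TAMRA read by polarization; 0% = receptor in buffer alone and 100% = receptor with positive control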
# HTRA1 inh: blocks human HTRA1 serine peptidase; inhibition, % at 5.96 µM; actives 0.5% (n = 340,000); recombinant HTRA1, FP-rhodamine activity-based probe, fluorescence polarization; in the data active means inhibition above about 36%;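 further: 0% = enzyme with DMSO and 100% = wells lacking enzyme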
# DDE Tn7 confirm: DD(E)-Tn7 binding inhibition, FP confirmation; actives 5% (n = 460); AID 720628; FP displacement of TRITC-Tn7 peptide from DD(E); 0% set at plate's compound-well median; shares compounds with Tn7 DDE FP; inhibition, % at 8.3 µM;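 active means inhibition above the campaign cutoff, the mean of compounds within control limits plus 3 SD, cut at about 14% in these data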;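 further: 100% = median FP of high control wells holding Aha-Tn7 inhibitor peptide; displacers lower polarization since freed probe rises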
# DDE Tn7 FP ctr: counter-screen for inhibitors of Tn7 peptide binding to fibrin DD(E); shares compounds with Tn7 DDE FP; TRITC-Tn7 probe displacement, fluorescence polarization; inhibition, % at 8.3 µM; actives 3% (n = 460); AID 720633;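 active means inhibition above the cutoff, the mean of compounds lying between the control bounds plus 3 SD of those compounds, cut at about 17% in these data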;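 further: 0% = median of compound sample wells and 100% = excess unlabeled Aha-Tn7 peptide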
# DDE Tn6 FP ctr: counter-screen hit for Tn6 peptide-fibrin DD(E) binding disruption; actives 2% (n = 680); shares compounds with Tn6 DDE FP; inhibition, % at 8.3 µM; TRITC-Tn6 fluorescence polarization displacement; 0% = median of compound wells, not DMSO;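 active means inhibition above the mean of test compounds lying between the control limits plus 3 SD of those, cut at about 14% in these data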;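 further: 0% = median of compound wells and 100% = wells with Aha-Tn7 blocking peptide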
# DDE Tn6 confirm: confirmation of inhibitors of Tn6 binding to human fibrin DD(E). inhibition, % at 8.3 µM. FP displacement of TRITC-Tn6 peptide from DD(E); 0% = per-plate median of test wells. actives 10% (n = 680). shares compounds with Tn6 DDE FP;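 active means inhibition above the mean of compounds lying within the control limits plus 3 SD, cut at about 16% in these data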;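 further: 100% = high control wells holding a competing inhibitor peptide at 10 µM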
# Starred values were filed as active, the others as inactive; . = not tested or not shown. The list is not random: actives were taken first. Their share in the collection is about 1.8%.
SMILES,Tn7 DDE FP,mABHD4 FP,Tn6 DDE FP,SIAE inh,TCR CD3 inh,HTRA1 inh,DDE Tn7 confirm,DDE Tn7 FP ctr,others
Cn1c(CC(=O)Nc2ccccc2Cl)nnc1SCC(=O)Nc1nncs1,14*,-7,2,3,-1,1,-8,-11,
O=C(NCCC1=CCCCC1)c1ccc(-n2cncn2)c([N+](=O)[O-])c1,24*,6,162*,8,9,2,2,5,DDE Tn6 FP ctr=2;DDE Tn6 confirm=5
O=C(NNc1ncc(C(F)(F)F)cc1Cl)c1ccc(Cl)c(Cl)c1,-2,-5,0,0,1,-4,.,.,
CCC1=Nc2cc(C(=O)O)ccc2Sc2ccc(Cl)cc21,15*,-5,3,1,-9,-8,-1,0,
N#Cc1c2c(c(Nc3ccc(F)cc3)n3c1nc1ccccc13)CCCC2,-2,3,-2,-1,0,-16,.,.,
O=C(CN(Cc1cccs1)C(=O)CNS(=O)(=O)c1ccc(Cl)cc1)NCc1ccco1,15*,1,3,5,9,-3,3,-2,
Cc1ccccc1S(=O)Cc1ccc(C(=O)NC2CCN(Cc3ccccc3)CC2)o1 (stereo not drawn),14*,1,-10,7,0,7,5,-4,
CCNC(=O)C1CCCN(C(=O)Cc2cccs2)CC1 (stereo not drawn),15*,1,18*,-3,6,.,2,-3,DDE Tn6 FP ctr=2;DDE Tn6 confirm=-3
CN(C)c1ccc(C=c2c3cc(O)ccc3n3c2cc(-c2ccccc2)[n+]3C)cc1,2,-146,-12,-81,-29,-38,.,.,
O=C(CN(CCc1ccccc1)S(=O)(=O)c1ccc(F)cc1)N1CCOCC1,-4,8,1,4,.,.,.,.,
O=C(NNC(=O)c1ccccc1-n1cccc1)c1cncc(Br)c1,16*,-6,0,12,-3,0,7,2,
CN(C)CCOC(=O)Cc1ccc(Cl)cc1,0,0,0,6,-5,-4,.,.,
COC(=O)C1=C(C)N(C)C(=NCc2ccc3c(c2)OCO3)NC1c1cccc(C(F)(F)F)c1 (stereo not drawn),7,-3,3,4,-2,.,.,.,
Cc1ccccc1NC(=O)COC(=O)CN1C(=O)NC(C)(C)C1=O,2,-8,1,-1,5,2,.,.,
COc1ccc(N(Cc2cc3cc(OC)ccc3[nH]c2=O)C(=O)c2cccnc2)cc1,23*,8,21*,9,1,4,-6,-11,DDE Tn6 FP ctr=-6;DDE Tn6 confirm=-11
CCCCCCCCn1ccc(=N)cc1,6,2,-1,-3,2,6,.,.,
CCC(C(=O)Nc1ccccc1N1CCCC1)c1cccc(Cl)c1 (stereo not drawn),-4,-10,-1,7,.,.,.,.,
COc1ccccc1-c1sc2ccccc2c1C#Cc1ccc(N(C)C)cc1,14*,0,-4,9,-10,9,4,4,
CC(C)CNC(=O)OCc1cn(Cc2cc(F)cc(F)c2)nn1,2,4,-2,-1,.,.,.,.,
CCOc1ccc(-n2c(SCC(=O)c3ccc4ccccc4c3)nnc2-c2ccco2)cc1,-3,-16,-5,-10,.,.,.,.,
COc1ccc(C2C(C(=O)N3CCC(C)CC3)CC(=O)N2c2ccc(OC)cc2)cc1 (stereo not drawn),4,-3,-1,9,.,.,.,.,
CCn1c(=O)c(=O)[nH]c2cc(C(=O)NC3CC3)ccc21,0,7,5,-4,2,3,.,.,
Cc1ccc(Nc2nc(-c3ccc(F)cc3)cs2)nc1,2,7,-5,-5,1,-7,.,.,
O=C(Nc1cccc(OC(F)(F)F)c1)c1ccc(-c2cccnc2)c2ccoc12,14*,-23,8,-5,-7,.,3,-10,
Cc1cccc(NC(=O)c2cc(Cl)ccc2[N+](=O)[O-])c1,14*,-2,2,2,3,-9,0,-1,
SMILES,Tn7 DDE FP,mABHD4 FP,Tn6 DDE FP,SIAE inh,TCR CD3 inh,HTRA1 inh,DDE Tn7 confirm,DDE Tn7 FP ctr,others
CCOC(=O)CC[C@@H]1CC[C@]2(CCCN(Cc3nccs3)C2)O1,6,3,-6,7,.,.,.,.,
Cc1ccc(C(NC(=O)N2CCCCC2)=C(Cl)Cl)cc1F,15*,7,2,-2,-2,3,5,2,
O=C(Cn1[nH]c(=O)c2ccccc2c1=O)OCC(=O)c1ccc(F)cc1,5,5,0,0,-1,4,.,.,
COc1ccc(N=Nc2nc3cc(Br)c(Br)cc3n2C)c(OC)c1,28*,14,0,4,9,7,11,-3,
CCc1ccc(C(=O)N2CCN(c3ccc(F)cc3)CC2)s1,16*,2,4,-1,9,-2,3,3,
COc1ccc(C(=O)OCCN(C)C2CN(Cc3cn(Cc4cccc(F)c4)nn3)S(=O)(=O)C2)cc1OC (stereo not drawn),1,1,6,5,.,.,.,.,
CN(C(=O)[C@@H](C1CC1)[C@@H](O)c1ccc2ccccc2c1)c1ccccc1,-4,-6,-5,-1,.,.,.,.,
COc1ccc(OC)c(NC(=O)c2ccc(-c3cccs3)cc2)c1,15*,-17,-7,-2,3,-32,7,3,
CCOC(=O)C1=CN(Cc2ccco2)S(=O)(=O)N(C)C1c1ccc2ccccc2c1 (stereo not drawn),15*,-5,-1,1,-7,-21,3,-3,
CN(CC(=O)Nc1ccccc1C(=O)NC1CC1)Cc1ccc(N(C)C)cc1,18*,-1,40*,0,12,-5,-6,-10,DDE Tn6 FP ctr=-6;DDE Tn6 confirm=-10
CCOc1ccc(NC(=O)CCN2CCCCC2)cc1,16*,-4,-7,1,3,0,4,4,
CCN=C1NC(c2ccc(C(F)(F)F)cc2)C(C(=O)OC)=C(C)N1Cc1cccc(C(F)(F)F)c1 (stereo not drawn),-5,20,-9,4,1,.,.,.,
